Measurements reported in the EternaBench riboswitch data.

System: MS2 coat protein
Assay: apparent Kd, MS2 coat protein; higher = weaker binding; RNA-MaP array; FMN 200 µM where present
Method in brief: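 Designs on Illumina sequencing-chip clusters, transcribed by stalled E. coli RNA polymerase, were exposed to SNAP-549-labelled MS2 coat protein in doubling steps from 0.7 or 1.5 nM up to 3 µM, without and then with constant ligand. The buffer held 100 mM Tris-HCl pH 7.5, 80 mM KCl, 4 mM MgCl2, BSA, DTT, yeast tRNA and Tween-20. Apparent Kd values are medians of filtered per-cluster binding-curve fits to green signal normalised to red-channel RNA signal and control-cluster median Fmax.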

[1] = designed as: OFF switch for flavin mononucleotide, no ligand
[2] = ligand present: flavin mononucleotide, designed as: OFF switch for flavin mononucleotide
[3] = designed as: ON switch for flavin mononucleotide, no ligand
[4] = ligand present: flavin mononucleotide, designed as: ON switch for flavin mononucleotide

Sequence | apparent Kd [1] | apparent Kd [2] | apparent Kd [3] | apparent Kd [4]
CGUUGUAACGCAGGAUAUCCAAAGCUUUUUGCAGGAGAAGGGUGUUACAUGAGGAUCACCCAUGUGAAGGCCCGCAUUCCUCAU | 0.00557 µM | 0.00641 µM |  | 
GGGCCCGGAGGAUAUACAUGAGGAUCACCCAUGUAUUUGGGCCCUAUUGGGCCCGGGUGUAGAAGGCCGGGUUU | 0.0157 µM | 0.0214 µM |  | 
CGAUAUGAUGCAGGAUAUCUAUCUUGAAUGAGGAGAGAAGGGCAAACCGAGACAUAAGCCUUAUUACAUGAGGAUCACCCAUGU | 0.0104 µM | 0.00938 µM |  | 
CAGCUGAAAGUCAGGAUAUCUAGAGCUUCGGCUCUAGAGAAGGGACAUGAGGAUCACCCAUGUGGUCACAGCUG | 1.42 µM | 0.149 µM |  | 
CAAUUUAUGUCAGGAUAUACAAUACAAUGAUUAGUAGAAGGGAUUAAUACAUGAGGAUCACCCAUGUCAUGUGUCAUCGUGCCC | 0.024 µM | 0.0207 µM |  | 
GAUCUGACAGGAUAUACAUGAGGAUCACCCAUGUGCGAGCUAGCGAAAGCUAGCUCAGGUAGAAGGGUCAGAUC | 0.012 µM | 0.0164 µM |  | 
UACAUGAGGAUCACCCAUGUUUUGUCGUGUAUGGUAUUUAUCUAGGAUAUCAAUAUAUUUAUUUAUGAGAAGGAGAAUAUUAAU | 0.038 µM | 0.0336 µM |  | 
CCGAGGCGAGGAUAUACAUGAGGAUCACCCAUGUCUGACCGACGCGCGCCAGGCAUAUGUAGAAGGCGCCGGAA | 0.0315 µM | 0.138 µM |  | 
UGAACUAUGUAGAAGGCCCUCAUGAAAAUGAAGGGAGGAUAUACAUGAGGAUCACCCAUGUGAAGAGCAAGAGGGUUUAACAGA | 0.149 µM | 0.172 µM |  | 
UUCCGGCGUGUAGGAUAUGGAUCCGAUUAGGAUCCAGAAGGACAUGAGGAUCACCCAUGUACAUGUAAACAGUCAUCACCGGAG | 0.00736 µM | 0.0114 µM |  | 
GUCAUGUAAGGAUAUCUUACAUGUGACUUCGGUCACUGUCGAGAGAAGGUACAUGAGGAUCACCCAUGUUCGAC | 0.0173 µM | 0.024 µM |  | 
UUCCAGCUUGUCAGGAUAUACUUAGGGUAAUCAGAGUAGAAGGGACAUGAGGAUCACCCAUGUGACGCUUGAGC | 0.0652 µM | 0.118 µM |  | 
UCGGCGCGAGGAUAUGCGGUUGCUUGGUAGGGUCGGAGCGUACAUGAGGAUCACCCAUGUAGAAGGCGCGCCGC | 0.0188 µM | 0.025 µM |  | 
GUUAUGCAGCAGGAUAUCCAUCCGCGGUAUGAUGGAGAAGGGCUGACAUGAGGAUCACCCAUGUGCGUCCUAGG | 0.0403 µM | 0.0971 µM |  | 
UUGGACGUCGUAGGAUAUGUAGGAUAUUCCUACAUGAGGAUCACCCAUGUUGACAUGGAAGAAGGACAUAAGGACGAUGUCCAU |  |  | 0.0274 µM | 0.00415 µM
AAAAAGGCAGGAUAUACAUGAGGAUCACCCAUGUUUUAAAAAAAAAAAAAAAAAAAAAGUAGAAGGGCCAAAAA | 0.0554 µM | 0.0451 µM |  | 
UUGGCGACGUAGAAGGGUGACAUGAGGAUCACCCAUGUGCCGAUAUUCCUCGAGAUAUGUCGGCCACAGGAUAUACGUGCCAUC |  |  | 0.0518 µM | 0.0986 µM
AGAAACUAGGAGAAGGACAUAUGAUUAAGACGAAACAUGAGGAUCACCCAUGUAGGAUAUCCUAGUUUCAGGAUCGUGAGAUCA | 0.00758 µM | 0.0153 µM |  | 
GCAGCACAGUUUUACAUGAGGAUCACCCAUGUCGAUUGUUAUGAGGAUAUGCAUCGUAUGAAGAUGCAGAAGGCAUUGUGCUGC |  |  | 0.00696 µM | 0.0055 µM
CCGGAAACGGGUAGCUCACAUGAGGAUCACCCAUGUAAAACACAGGAUAUGGAUCCUAAUUGGAUCCAGAAGGGUGUGAGCUAC |  |  | 0.0401 µM | 0.0236 µM
GCUACCAAAGAAGCCAACAUGAGGAUCACCCAUGUAUGUUGGUAGGAUAUCGUAUGCAAAGCAUACGAGAAGGGCUAAGGUAGC |  |  | 0.0988 µM | 0.116 µM
UUAUUAAGUGUGAGGAUAUGCUGGUCCUUGGAUCAGCAGAAGGCACAUGAGGAUCACCCAUGUACAAUAUUUUA | 0.039 µM | 0.23 µM |  | 
GGCUGUCGGUCGGGUCAUCCACAUGAGGAUCACCCAUGUAGGAGAAGGGUCCGCCAGGCUUGUGGAUAGGAUAUCCUAGAAUGA | 0.00545 µM | 0.00552 µM |  | 
GCCAUCGUAUGAGGAUAUGCUCCGGUUUCCGGAGCAGAAGGCAUGUCAUAAGACAUGAGGAUCACCCAUGUAGUUAAGAUGGCA |  |  | 0.135 µM | 0.00966 µM
GUUUUGGUAGGAUAUACAUGAGGAUCACCCAUGUCCCACCCGUUACCUAUGACCAUAUGUAGAAGGACCAUUUG | 0.0222 µM | 0.0282 µM |  | 
GGAUCUGAAACAGAUCCAAUACGAACAUGAGGAUCACCCAUGUAGGAUAUGCUACUCAAAGAGUAGCAGAAGGACAUGUGUCUU | 0.0243 µM | 0.147 µM |  | 
UGAUAGGACAGAGGAUAUACGUGCUAGAGAUACUAGCAAAAUAUCCUCACAUGAGGAUCACCCAUGUAGAAGGCUGUCCUAUCU | 0.018 µM | 0.0833 µM |  | 
AAAUUCCUCACAGGAUAUCCUACAUGAGGAUCACCCAUGUACUAACUGAGCAAAUUGCAACAAAAGGAGAAGGGUGAGGUGAAG |  |  | 0.0363 µM | 0.00425 µM

Sequence | apparent Kd [1] | apparent Kd [2] | apparent Kd [3] | apparent Kd [4]
GUAGCAUACCAAGGAUAUUUAGGGCUUUGAUAGACAUGAGGAUCACCCAUGUGGCGUUAGUCACGGGAGAAGGUGGUAUGCUAC |  |  | 0.383 µM | 0.0819 µM
CUACAUGAGGAUCACCCAUGUGCACACCGGAUCGGUAUGCGCAGAAGGGCCAUGGAGAAAGCCAGGCAGGAUAUGCAAAGGGCU |  |  | 0.258 µM | 0.176 µM
UGUAUGUAGGCAGGAUAUACAUGAAUAUAUAUGAUGUAGUAUGAUGUAACAUGAGGAUCACCCAUGUAGAAGGGCCGGUGUAUG | 0.0692 µM | 0.154 µM |  | 
UCUAUAAGAAAAUAGACGAAGUGGCCAGAAGGUGAAUGCCACAUGAGGAUCACCCAUGUUUCGAUCAAGGAUAUGGUUUCUCAC |  |  | 0.383 µM | 0.0991 µM
GGCGUGUUAGGAUAUCGCGGCGGCGGCGUUUGUUGUUGUUGUGAGAAGGAACAUGAGGAUCACCCAUGUAUGCC | 0.0348 µM | 0.055 µM |  | 
GGAAAUCAUGUAGGAUAUGCAUGGCGAAGCUACGCAGAAGGACAUGAGGAUCACCCAUGUUAUAGCGUCCGAUAAAGGAUGCAA | 0.117 µM | 0.164 µM |  | 
UCCACUGCUGAGAAGGGAUACGUGUGGUUCGAAUCAGGAUAUCGAUACAGUGCAGCAUGAGGACAUGAGGAUCACCCAUGUAUU |  |  | 0.0191 µM | 0.0142 µM
AAUCUGUAGCAGAAGGUCAUUUUUAUAAAUAAACUGGUGACAUGAGGAUCACCCAUGUAAACGUUGAAGGAUAUGCAUUCUAUU | 0.0449 µM | 0.0525 µM |  | 
GUGCGGUGAGGAUAUACGUAGGUACAGAUCUGUGUGUUCCUACAUGAGGAUCACCCAUGUAGAAGGCAUGGCAC | 0.0496 µM | 0.136 µM |  | 
UUGAGGUCAGGAUAUGCAUGGCGGGACUUGCGUCGUGGCGUGGAGAAGGGACAUGAGGAUCACCCAUGUGGAGU | 0.0931 µM | 0.0534 µM |  | 
GGUUAAUGCAAGGAUAUGCUAUUAUUUUAUUUUGCAGAAGGUGCAACAUGAGGAUCACCCAUGUUGGAGGGUUU | 0.0198 µM | 0.0261 µM |  | 
GUCACACACCGCUCCGUGUCUGACAUGAGGAUCACCCAUGUGAGAAGGUAGCGUCGCAGUGACGUUAAGGAUAUCACGUACAGA | 0.00481 µM | 0.0052 µM |  | 
GCCAGAGCAGGAUAUUCAAUAAUCCACAUGAGGAUCACCCAUGUCUAGCGAAAGCUAGAGGGAGAAGGGCUCUGGC | 0.0793 µM | 0.0337 µM |  | 
GGAGCCGGCACCGAGGAUAUUCAUAUUAAAACAUGAGGAUCACCCAUGUAGGCCAGAAGGCCUUGGGAGAAGGCGGAUCGGCUCG |  |  | 0.611 µM | 0.0384 µM
AUCCCGAUAGCAGGAUAUUUCUGCAGUUGUGGUUAGGUCGCCCUACAUGAGGAUCACCCAUGUAGAGAGAAGGGCUGUGGUAAU | 0.00671 µM | 0.00683 µM |  | 
GUCGUGUGAGGAUAUGGAUAGACGCAGUGACAGUAAGCGACCUAGAAGGCACAUGAGGAUCACCCAUGUAUGUG | 0.0455 µM | 0.0841 µM |  | 
CUCACGUUAGUAGGAUAUCCGACAUGAGGAUCACCCAUGUCACUGCGUCGCUAAGGUAGAUGCAAGGAGAAGGGCUGAUAAAUA |  |  | 0.259 µM | 0.124 µM
GUCAGCUCGUGAGGAUAUACAACACUGCUUCGGCAGUGUAUUAAGUUCACAUGAGGAUCACCCAUGUAGAAGGCACGAGCUGAU | 0.00556 µM | 0.0068 µM |  | 
GUCGGAAACGACAAAAGUAUGGAUCCAGAAGGCAUGUACAUGAGGAUCACCCAUGUCUAAAGAUAUGAGGAUAUGGAUCCAUAC |  |  | 0.00671 µM | 0.00518 µM
AAGCGACGAGGAUAUCGGUGGCUGAACAUGAGGAUCACCCAUGUGAACCGAUGGCAGUGUCGAGAAGGUGUUGAGU | 0.0139 µM | 0.0161 µM |  | 
GGUACCCUGGUUCUUCAAAAUACAUGAGGAUCACCCAUGUACUAGGAUAUCGCGCGAACCCUCGCUGAGAAGGAGUCGAUGGGC | 0.022 µM | 0.0234 µM |  | 
UGUCGGAGCAGAGGAUAUUACAUGAGGAUCACCCAUGUAUGAACCAAUAGCUGGAAACGGCAAUGUAAGAAGGCUGCUCCGACA | 0.0131 µM | 0.171 µM |  | 
AGAAAGUGAGGAUAUACAUGAGGAUCACCCAUGUAGAACGAGAGUUAUAAAAAUGGAAGUAGAAGGCGCAAAAG | 0.0371 µM | 0.0372 µM |  | 
AUGAGAAAAGCAGGAUAUCUAUUGUCUCAGAAACAUGAGGAUCACCCAUGUAGAGAAGGGCUAAGACCGACUCUUCGGAGUUGA | 0.00966 µM | 0.00977 µM |  | 
UUAGCAACAUGAGGAUCACCCAUGUAGGAUAUCGCUAUUGUAAUCAUGAAACAUGAUUACAAUAGCGAGAAGGACAUAUGCUGG | 0.0224 µM | 0.0195 µM |  | 
UGUUGUAUUACAGGAUAUCUAUUAUUAUUAUUUAGAGAAGGGUAUUCACAUGAGGAUCACCCAUGUAUAUACGAGGAAGUUGUG |  |  | 0.0437 µM | 0.0455 µM
UUGGACCUAGGAUAUACAUGAGGAUCACCCAUGUUGGCGCACGCCCACCUGGACCCGAGUAGAAGGAGGAAAAU | 0.0261 µM | 0.0784 µM |  | 
